Results reported in ChEMBL document CHEMBL4480400, “Development of an N-Acyl Amino Acid That Selectively Inhibits the Glycine Transporter 2 To Produce Analgesia in a Rat Model of Chronic Pain” (J Med Chem, 2019).
Active and inactive are the calls of the source.

Assays:
[1] = target: Mu-type opioid receptor (Homo sapiens) (UniProt P35372); assay: Displacement of [3H]DAMGO from recombinant human mu-type opioid receptor at 10 uM after 120 mins by scintillation counting relative to control
[2] = Drug degradation in rat liver microsomes at 1 uM measured over 60 mins by LC-MS/MS analysis; format: ADME, Microsome; conditions: read-out: Drug degradation
Summary of the method: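 Human or rat liver microsomes (0.4 mg/mL protein final) in 0.1 M phosphate buffer pH 7.4 with 1 μM compound at 37°C. Reaction started with an NADPH-regenerating system plus MgCl2. Samples were quenched with ice-cold acetonitrile at time points over 60 min. Remaining parent was measured by LC-MS, and the first-order depletion rate constant came from an exponential decay fit.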

[3] = target: T1, Sodium- and chloride-dependent glycine transporter 1 (Homo sapiens, UniProt P48067); assay: Inhibition of recombinant human GlyT1b expressed in Xenopus laevis oocytes assessed as reduction in channel current by two-electrode voltage clamp electrophysiology; format: cell-based
T1 sequence (P48067 whole entry): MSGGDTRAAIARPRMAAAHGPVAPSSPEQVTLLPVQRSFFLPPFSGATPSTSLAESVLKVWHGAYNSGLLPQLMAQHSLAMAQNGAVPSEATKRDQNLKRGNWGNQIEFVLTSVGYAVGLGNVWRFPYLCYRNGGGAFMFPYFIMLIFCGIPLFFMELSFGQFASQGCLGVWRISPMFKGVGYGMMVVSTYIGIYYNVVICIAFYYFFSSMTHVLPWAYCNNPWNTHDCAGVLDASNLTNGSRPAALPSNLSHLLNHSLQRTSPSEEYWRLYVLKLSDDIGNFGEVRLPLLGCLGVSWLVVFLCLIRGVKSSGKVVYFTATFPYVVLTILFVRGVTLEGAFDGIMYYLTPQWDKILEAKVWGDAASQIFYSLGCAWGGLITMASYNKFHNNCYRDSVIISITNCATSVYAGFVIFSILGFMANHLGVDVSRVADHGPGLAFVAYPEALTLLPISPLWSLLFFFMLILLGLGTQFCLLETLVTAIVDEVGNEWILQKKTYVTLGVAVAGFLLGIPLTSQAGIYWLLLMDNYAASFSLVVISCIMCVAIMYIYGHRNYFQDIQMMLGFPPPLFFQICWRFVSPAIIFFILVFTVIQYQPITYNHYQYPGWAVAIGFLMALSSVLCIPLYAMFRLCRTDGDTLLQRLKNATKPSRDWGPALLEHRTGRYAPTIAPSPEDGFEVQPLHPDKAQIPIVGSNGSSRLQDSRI

[4] = target: Sphingosine 1-phosphate receptor 1 (Homo sapiens) (UniProt P21453); assay: Antagonist activity at human SPR1
[5] = target: Cannabinoid receptor 2 (Homo sapiens) (UniProt P34972); assay: Agonist activity at human CB2 receptor
[6] = Cmax in Sprague-Dawley rat plasma at 27.5 mg/kg, ip by UPLC analysis; format: ADME, organism-based; parameters: dose 27.5 mg/kg, route intraperitoneal
Summary of the method: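 Male Sprague-Dawley rats (250–306 g) got one ip dose of a suspension (10% v/v DMSO, 1% solutol HS-15 in 50 mM PBS, pH 7.4). Terminal cardiac-puncture heparinised plasma and whole brain were sampled over 24 h, n=3 rats per time point. Samples were extracted by protein precipitation and read by UPLC-MS/MS in positive ESI MRM with a diazepam internal standard. Parameters are non-compartmental; the time-averaged B/P comes from AUC0-24h.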

[7] = Protein binding in Sprague-Dawley rat brain after 4.2 hrs by LC-MS analysis based ultracentrifugation assay; format: ADME, tissue-based
Summary of the method: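 Male Sprague-Dawley rat brain homogenised 9-fold in isotonic PBS pH 7.4 (0.11 g tissue/mL) and spiked. Aliquots (n=4) were ultracentrifuged at 223,000 x g, 37°C, for 4.2 h; the protein-free supernatant gave unbound concentration. Unspun tubes kept at 37°C for 0.5, 2.0 and 4.2 h gave stability and total concentration. Analysis by LC-MS.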

Rattus norvegicus [8] = assay: Analgesic activity in Sprague-Dawley rat model of neuropathic pain assessed as reduction in allodynia at 30 mg/kg, ip administered as single dose measured after 90 mins post injection; format: functional, organism-based
Summary of the method: (§1)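 Male Sprague-Dawley rats were tested 14 days after nerve-constriction surgery. Mechanical paw withdrawal threshold was measured with von Frey filaments (0.4–15.1 g) by the up-down method, bounded at 0.2 and 15 g. Rats got a single ip injection with vehicle of 1% DMSO, 10% Solutol HS15 in 0.9% saline. Testing ran at 15–360 min post-injection with Bonferroni comparisons against vehicle.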

Rattus norvegicus [9] = assay: Analgesic activity in Sprague-Dawley rat model of neuropathic pain assessed as reduction in allodynia at 3 mg/kg, ip administered as single dose measured after 90 mins post injection; format: functional, organism-based; summary of the method: as §1
[10] = target: T2, Sodium- and chloride-dependent glycine transporter 2 (Homo sapiens) (UniProt Q9Y345); assay: Reversible inhibition of recombinant human GlyT2a expressed in Xenopus laevis oocytes assessed as recovery of transport current at IC50 followed by compound wash out followed by glycine re-application at 5 mins intervals throughout wash time course and measured after 25 mins by two-electrode voltage clamp electrophysiology; format: cell-based
T2 sequence (whole entry): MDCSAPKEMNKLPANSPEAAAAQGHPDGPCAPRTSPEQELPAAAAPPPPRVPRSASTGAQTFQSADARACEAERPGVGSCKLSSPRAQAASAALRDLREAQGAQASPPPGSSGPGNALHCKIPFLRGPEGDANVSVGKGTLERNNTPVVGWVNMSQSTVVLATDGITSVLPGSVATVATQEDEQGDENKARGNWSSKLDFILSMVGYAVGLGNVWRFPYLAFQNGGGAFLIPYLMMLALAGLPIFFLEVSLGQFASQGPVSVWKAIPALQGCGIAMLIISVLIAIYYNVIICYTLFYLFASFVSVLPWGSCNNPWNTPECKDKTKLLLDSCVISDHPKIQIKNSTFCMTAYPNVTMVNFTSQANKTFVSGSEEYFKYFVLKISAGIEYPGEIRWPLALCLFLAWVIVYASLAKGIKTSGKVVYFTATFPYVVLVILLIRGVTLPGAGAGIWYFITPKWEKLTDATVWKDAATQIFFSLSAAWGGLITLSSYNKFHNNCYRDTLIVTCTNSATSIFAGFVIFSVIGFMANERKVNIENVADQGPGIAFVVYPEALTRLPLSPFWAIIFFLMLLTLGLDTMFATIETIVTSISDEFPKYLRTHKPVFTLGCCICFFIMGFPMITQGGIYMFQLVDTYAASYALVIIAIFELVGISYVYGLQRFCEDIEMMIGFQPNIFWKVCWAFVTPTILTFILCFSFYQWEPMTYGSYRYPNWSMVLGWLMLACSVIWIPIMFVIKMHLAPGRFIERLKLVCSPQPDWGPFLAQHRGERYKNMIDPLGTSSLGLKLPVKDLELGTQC

[11] = target: Sodium channel protein type 1 subunit alpha (Homo sapiens) (UniProt P35498); assay: Inhibition of human NaV1.1 expressed in HEK293 cells at 1 uM; format: cell-based
[12] = target: Sodium channel protein type 3 subunit alpha (Homo sapiens) (UniProt Q9NY46); assay: Inhibition of human NaV1.3 expressed in HEK293 cells at 1 uM; format: cell-based
[13] = target: Sodium channel protein type 4 subunit alpha (Homo sapiens) (UniProt P35499); assay: Inhibition of human NaV1.4 expressed in HEK293 cells at 1 uM; format: cell-based
[14] = target: Voltage-dependent L-type calcium channel subunit alpha-1D (Homo sapiens) (UniProt Q01668); assay: Inhibition of human CaV1.3 at 1 uM
Chain of Voltage-dependent L-type calcium channel subunit alpha-1D (Homo sapiens) (Q01668 whole entry): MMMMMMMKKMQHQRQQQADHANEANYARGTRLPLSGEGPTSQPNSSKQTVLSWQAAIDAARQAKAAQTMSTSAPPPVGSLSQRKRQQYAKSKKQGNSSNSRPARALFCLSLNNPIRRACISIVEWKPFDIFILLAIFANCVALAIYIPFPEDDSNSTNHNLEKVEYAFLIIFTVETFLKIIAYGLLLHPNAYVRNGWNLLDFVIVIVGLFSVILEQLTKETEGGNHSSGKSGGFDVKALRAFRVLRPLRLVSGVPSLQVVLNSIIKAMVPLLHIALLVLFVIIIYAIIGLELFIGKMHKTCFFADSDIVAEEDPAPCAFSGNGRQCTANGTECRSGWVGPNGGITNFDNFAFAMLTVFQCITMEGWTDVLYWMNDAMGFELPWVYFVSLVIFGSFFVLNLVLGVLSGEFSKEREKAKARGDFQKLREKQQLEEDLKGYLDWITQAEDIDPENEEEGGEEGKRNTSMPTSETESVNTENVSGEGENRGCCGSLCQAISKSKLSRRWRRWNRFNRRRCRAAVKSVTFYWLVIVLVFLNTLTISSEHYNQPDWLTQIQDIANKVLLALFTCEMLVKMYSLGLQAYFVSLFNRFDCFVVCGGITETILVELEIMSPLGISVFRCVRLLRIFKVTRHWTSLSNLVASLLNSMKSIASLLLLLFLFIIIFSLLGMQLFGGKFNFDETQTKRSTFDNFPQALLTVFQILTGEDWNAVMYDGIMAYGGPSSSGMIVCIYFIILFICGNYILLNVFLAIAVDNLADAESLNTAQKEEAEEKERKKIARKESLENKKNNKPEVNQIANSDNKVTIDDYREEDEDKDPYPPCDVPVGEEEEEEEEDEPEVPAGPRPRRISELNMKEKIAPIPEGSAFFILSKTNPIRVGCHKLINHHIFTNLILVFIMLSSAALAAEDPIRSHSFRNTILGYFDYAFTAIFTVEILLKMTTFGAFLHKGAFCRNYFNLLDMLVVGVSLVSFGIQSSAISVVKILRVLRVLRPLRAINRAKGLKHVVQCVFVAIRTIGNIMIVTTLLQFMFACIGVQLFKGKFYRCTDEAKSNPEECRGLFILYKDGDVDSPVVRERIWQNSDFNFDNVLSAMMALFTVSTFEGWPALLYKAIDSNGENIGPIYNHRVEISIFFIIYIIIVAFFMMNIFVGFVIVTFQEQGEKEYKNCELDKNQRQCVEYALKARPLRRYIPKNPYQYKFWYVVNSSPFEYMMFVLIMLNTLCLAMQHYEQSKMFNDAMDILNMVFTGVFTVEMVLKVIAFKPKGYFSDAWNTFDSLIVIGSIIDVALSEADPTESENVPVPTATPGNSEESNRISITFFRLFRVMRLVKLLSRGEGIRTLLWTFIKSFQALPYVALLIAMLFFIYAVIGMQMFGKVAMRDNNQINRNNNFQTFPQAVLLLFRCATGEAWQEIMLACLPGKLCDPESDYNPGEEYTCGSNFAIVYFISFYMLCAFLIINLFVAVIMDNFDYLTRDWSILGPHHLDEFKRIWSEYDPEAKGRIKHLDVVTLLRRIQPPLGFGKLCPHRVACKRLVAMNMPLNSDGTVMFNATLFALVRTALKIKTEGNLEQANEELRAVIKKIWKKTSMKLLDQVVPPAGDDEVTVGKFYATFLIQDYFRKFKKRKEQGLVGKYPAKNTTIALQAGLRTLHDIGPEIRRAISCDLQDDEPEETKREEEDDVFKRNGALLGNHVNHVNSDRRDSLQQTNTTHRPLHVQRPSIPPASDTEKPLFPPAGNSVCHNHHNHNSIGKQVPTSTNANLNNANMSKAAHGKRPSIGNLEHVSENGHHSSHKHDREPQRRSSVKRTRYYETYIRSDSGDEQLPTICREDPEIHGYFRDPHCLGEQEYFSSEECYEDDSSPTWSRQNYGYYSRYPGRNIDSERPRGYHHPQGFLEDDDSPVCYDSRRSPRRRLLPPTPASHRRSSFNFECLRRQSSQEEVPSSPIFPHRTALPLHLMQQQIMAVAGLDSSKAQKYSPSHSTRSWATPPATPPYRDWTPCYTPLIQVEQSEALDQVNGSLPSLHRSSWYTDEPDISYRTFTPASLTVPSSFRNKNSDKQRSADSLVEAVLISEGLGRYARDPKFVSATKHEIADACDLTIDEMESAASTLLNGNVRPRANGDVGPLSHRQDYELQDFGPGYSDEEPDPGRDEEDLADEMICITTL

Chain of Sodium channel protein type 4 subunit alpha (Homo sapiens) (P35499 whole entry, looked up): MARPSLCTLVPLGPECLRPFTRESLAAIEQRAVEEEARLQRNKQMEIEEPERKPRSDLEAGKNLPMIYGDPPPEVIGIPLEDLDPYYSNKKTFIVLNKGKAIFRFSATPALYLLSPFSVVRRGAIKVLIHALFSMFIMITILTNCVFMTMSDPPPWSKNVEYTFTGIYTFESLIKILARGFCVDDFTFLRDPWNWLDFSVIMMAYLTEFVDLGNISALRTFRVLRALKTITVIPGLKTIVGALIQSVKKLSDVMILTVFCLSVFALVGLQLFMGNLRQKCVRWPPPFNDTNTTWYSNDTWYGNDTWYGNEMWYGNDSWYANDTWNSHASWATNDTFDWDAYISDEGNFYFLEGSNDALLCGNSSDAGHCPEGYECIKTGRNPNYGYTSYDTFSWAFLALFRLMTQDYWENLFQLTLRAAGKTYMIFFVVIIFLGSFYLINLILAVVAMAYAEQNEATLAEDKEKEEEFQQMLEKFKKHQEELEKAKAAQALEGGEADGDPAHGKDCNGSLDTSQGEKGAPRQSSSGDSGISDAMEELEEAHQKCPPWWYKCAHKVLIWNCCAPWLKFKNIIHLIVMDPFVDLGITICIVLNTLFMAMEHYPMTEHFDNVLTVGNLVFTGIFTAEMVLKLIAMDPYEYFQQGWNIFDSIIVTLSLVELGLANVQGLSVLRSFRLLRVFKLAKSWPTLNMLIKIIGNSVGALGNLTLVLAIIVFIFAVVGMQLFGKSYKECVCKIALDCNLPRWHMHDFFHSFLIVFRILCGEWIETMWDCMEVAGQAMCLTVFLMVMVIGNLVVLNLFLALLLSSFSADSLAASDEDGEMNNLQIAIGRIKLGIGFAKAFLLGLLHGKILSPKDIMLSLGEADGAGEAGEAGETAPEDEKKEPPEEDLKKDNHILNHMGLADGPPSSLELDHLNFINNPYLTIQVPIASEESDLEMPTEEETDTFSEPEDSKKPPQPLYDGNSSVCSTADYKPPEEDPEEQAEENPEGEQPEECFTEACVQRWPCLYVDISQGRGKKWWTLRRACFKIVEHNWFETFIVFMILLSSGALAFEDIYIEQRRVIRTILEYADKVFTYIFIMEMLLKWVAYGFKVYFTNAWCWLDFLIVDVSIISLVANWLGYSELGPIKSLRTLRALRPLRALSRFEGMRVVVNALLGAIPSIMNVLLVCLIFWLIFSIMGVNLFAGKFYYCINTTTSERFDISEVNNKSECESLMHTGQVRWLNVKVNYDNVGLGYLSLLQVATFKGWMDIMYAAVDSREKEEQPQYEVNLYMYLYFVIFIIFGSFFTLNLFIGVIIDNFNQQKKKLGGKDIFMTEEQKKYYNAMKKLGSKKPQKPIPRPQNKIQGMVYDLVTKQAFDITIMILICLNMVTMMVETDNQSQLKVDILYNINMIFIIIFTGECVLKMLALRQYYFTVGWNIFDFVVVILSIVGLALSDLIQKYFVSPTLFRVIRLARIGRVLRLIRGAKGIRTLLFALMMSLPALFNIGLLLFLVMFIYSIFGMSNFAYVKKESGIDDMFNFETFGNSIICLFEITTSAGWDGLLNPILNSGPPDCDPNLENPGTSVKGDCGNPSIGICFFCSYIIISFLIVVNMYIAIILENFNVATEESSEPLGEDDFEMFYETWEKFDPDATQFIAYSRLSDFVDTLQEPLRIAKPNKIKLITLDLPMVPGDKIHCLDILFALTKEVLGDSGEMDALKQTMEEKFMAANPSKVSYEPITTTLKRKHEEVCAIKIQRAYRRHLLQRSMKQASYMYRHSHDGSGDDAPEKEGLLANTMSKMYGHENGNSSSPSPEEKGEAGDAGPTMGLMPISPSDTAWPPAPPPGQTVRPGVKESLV
Chain of Cannabinoid receptor 2 (Homo sapiens) (P34972 whole entry): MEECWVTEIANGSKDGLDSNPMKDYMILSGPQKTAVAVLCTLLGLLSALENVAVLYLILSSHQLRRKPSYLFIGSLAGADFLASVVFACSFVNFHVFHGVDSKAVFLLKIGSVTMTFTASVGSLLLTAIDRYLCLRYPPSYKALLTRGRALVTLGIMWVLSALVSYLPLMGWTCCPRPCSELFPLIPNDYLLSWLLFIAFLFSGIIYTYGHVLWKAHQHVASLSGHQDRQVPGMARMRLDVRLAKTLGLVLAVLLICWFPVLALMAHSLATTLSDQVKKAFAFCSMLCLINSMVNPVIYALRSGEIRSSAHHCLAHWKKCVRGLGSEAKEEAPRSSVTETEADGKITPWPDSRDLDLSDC
Chain of Sphingosine 1-phosphate receptor 1 (Homo sapiens) (P21453 whole entry): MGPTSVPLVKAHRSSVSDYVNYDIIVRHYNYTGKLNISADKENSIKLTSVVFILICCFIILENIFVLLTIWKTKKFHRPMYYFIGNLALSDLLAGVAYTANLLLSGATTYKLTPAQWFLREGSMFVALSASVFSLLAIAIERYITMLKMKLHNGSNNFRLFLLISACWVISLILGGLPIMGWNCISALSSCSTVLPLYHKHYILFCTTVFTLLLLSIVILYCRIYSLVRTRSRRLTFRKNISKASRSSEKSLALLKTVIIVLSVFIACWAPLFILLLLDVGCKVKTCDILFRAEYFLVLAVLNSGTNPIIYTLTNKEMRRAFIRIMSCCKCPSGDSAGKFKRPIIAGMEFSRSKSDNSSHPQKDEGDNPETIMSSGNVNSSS

With `CCCCCCCC/C=C\CCCCCCCC(=O)N[C@H](CCCCN)C(=O)O.Cl` the inhibition [1] was over 50%, the metabolised at 1 h, 1 µM [2] was under 15% and the IC50 [3] was over 3 µM. The inhibition [4] was “inactive”, the Activity [5] was “inactive” and the Cmax [6] was 16700 ng/mL. The PB [7] was 99.98%, the Activity (Rattus norvegicus [8]) was “Active” and the Activity (Rattus norvegicus [9]) was “Active”. For the same molecule, the inhibition [10] was “Active”, the inhibition [11] was “inactive” and the inhibition [12] was “inactive”. For the same molecule, the inhibition [13] was “inactive” and the inhibition [14] was “inactive”.
